Only some compounds are listed: those with a hit (about 2.6% of all), similar ones and a draw of the others.
Xi reactivation: activators of X-chromosome reactivation in mouse fibroblasts. XiGFP mouse fibroblasts, % GFP-positive cells imaging, 3 d; cells co-treated with 5-aza-dC sensitizer; scaled so ellipticine positive control = 100%. activation, % at 7.58 µM. 360,000 tested, 0.055% active;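 active = mean normalized replicate activation at least 10% and every replicate at or above 10%; inconclusive = only one of the two criteria met; inactive = mean below 10% and not all replicates reach 10%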;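 note: 0% = median of on-plate neutral control wells and 100% = ellipticine 6 µM median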
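assay system = SV40-immortalized XiGFP fibroblast cells, line 68-5-11 | buffer or medium = DMEM plus 5-aza-dC sensitizer | doses = single-point pinned compound dosing | times = 3-day compound exposure, then 15 min fixation at room temperature | benchmarks = positive control ellipticine, 6 µM final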
Ecoli rRNA inh: inhibitors of bacterial rRNA selective over humanized ribosomes. E. coli WT GFP vs humanized-ribosome RFP mutants, fluorescence, 24 h; hits give low values; DMSO median 0, no signal -100. GFP signal change (wild-type ribosome), % (concentration not given with the values). 350,000 tested, 1.6% active;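 active = significant combined selectivity score with lowered wild-type GFP, culture density cut under 30%, mutant RFP and density less affected; inactive = any of these conditions unmet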
SR-BI DiI-HDL act: activators of SR-BI mediated HDL lipid uptake; activation, % at 12.5 µM; 320,000 tested, 0.096% active; AID 504775; CHO ldlA[mSR-BI] cells, DiI-HDL uptake fluorescence, 3 h; 100 = double the neutral-control signal;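 active = mean replicate activation of at least 60% and every replicate at or above 60%; inconclusive = mean or all-replicate condition met, but not both; inactive = mean below 60% and not all replicates reaching 60%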;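 note: 0% = median plate neutral-control signal and 100% = twice that signal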
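material = CHO ldlA[mSR-BI] cells | medium = Ham's F12 with 0.5% BSA, HEPES 25 mM, pH 7.4 | reagent = fluorescent DiI-HDL, 10 µg/mL final | compound dosing = single-point compound dose | incubation = 3 h, 37 °C | measured by = bottom-read fluorescence, 550/595 nm | measure = HDL uptake via cellular fluorescence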
SR-BI DiI inh: inhibitors of mouse SR-BI mediated HDL lipid uptake; Q61009; ldlA[mSR-BI] CHO cells, DiI-HDL uptake fluorescence, 3 h; inhibition, % at 12.5 µM; 320,000 tested, 0.96% active; AID 488896;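 active = mean replicate inhibition of at least 70% and a set share of replicates each scoring 70 or more; inconclusive = meets just one of the two criteria; inactive = fails both criteria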;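 note: 0% = median of neutral control wells and 100% = median of positive control wells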
Target sequence (Q61009 whole entry, looked up): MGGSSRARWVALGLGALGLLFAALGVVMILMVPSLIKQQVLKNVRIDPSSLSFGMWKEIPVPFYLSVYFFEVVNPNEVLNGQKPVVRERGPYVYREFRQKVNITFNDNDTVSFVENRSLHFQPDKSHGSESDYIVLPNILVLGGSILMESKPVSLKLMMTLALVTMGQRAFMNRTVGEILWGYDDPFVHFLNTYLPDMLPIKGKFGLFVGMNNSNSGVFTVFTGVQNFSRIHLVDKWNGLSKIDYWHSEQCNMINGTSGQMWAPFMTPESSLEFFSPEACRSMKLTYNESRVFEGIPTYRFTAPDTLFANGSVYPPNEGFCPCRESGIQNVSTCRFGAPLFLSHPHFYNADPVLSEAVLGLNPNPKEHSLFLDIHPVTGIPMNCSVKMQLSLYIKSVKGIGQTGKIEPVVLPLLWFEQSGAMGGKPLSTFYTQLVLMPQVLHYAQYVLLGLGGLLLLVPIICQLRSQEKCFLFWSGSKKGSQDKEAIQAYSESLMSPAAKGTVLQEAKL
dFosB activator: enhances mouse delta FosB homodimer DNA binding; activation, % at 25 µM; P13346; purified delta FosB, TAMRA-CDK5 oligo fluorescence polarization; percent of positive-control signal above neutral wells; 340,000 tested, 0.99% active;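 active = mean activation above about 17%, with every replicate also reaching it, limit read from the data, passing the limit was not always enough; inconclusive = only one of the two conditions met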
PvdQ inh: P. aeruginosa PvdQ acylase inhibition; inhibition, % at 10 µM; AID 488965; 340,000 tested, 0.063% active; purified PvdQ acylase, fluorescence plate reader; in the data active = inhibition above about 30%, passing the limit was not always enough; inconclusive = no clear call, values can overlap the other calls;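 note: 0% = vehicle neutral wells and 100% = reference inhibitor wells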
Active calls of the source: *; ? = inconclusive; · = not tested or not shown.

SMILES	Xi reactivation	Ecoli rRNA inh	SR-BI DiI-HDL act	SR-BI DiI inh	dFosB activator	PvdQ inh
Nc1ccn([C@@H]2O[C@H](C(=O)N[C@H](Cc3ccccc3)C(=O)N3CCC(F)(F)CC3)[C@@H](O)[C@H]2O)c(=O)n1	0	2	·	·	·	·
COc1ccc(-c2cnn3c(N)c(S(=O)(=O)C(C)(C)C)cnc23)cc1	·	·	-12	12	0	2
CC(/C=N/NC(=O)c1cc(-c2cccn2C)n[nH]1)=C\c1ccccc1	0	-40*	-38	38	-5	7
Cc1ccc(C)c(OCCC(=O)Nc2cccc(S(=O)(=O)NC3=NCCCCC3)c2)c1	1	-22*	-16	16	-8	4
O=C(NNC(=O)c1ccncc1)Nc1ccc(N=Nc2ccccc2)cc1	0	·	-72	72*	4	-1
COc1ccc(CCN=Cc2c(C)[nH]n(-c3ccc([N+](=O)[O-])cc3)c2=O)cc1OC	0	6	8	-8	-2	-19
CCCCc1ccc(NC(=S)NCCc2ccc(S(N)(=O)=O)cc2)cc1	0	-10	-22	22	-3	-1
COc1ccc(OC)c(NC(=O)Nc2nc(CN)cs2)c1	0	18	·	·	·	·
Cc1ccc(-c2nc3c(Br)cc(C)cn3c2Cc2cccc(Cl)c2)cc1	0	-6	·	·	·	·
COc1ccc(/C=C/C(=O)NC(=S)Nc2cc([N+](=O)[O-])ccc2O)cc1OC	0	-17*	-19	19	4	2
CCC1CCC(C(=O)NC(C(=O)NCCc2ccc(S(N)(=O)=O)cc2)C(C)C)CC1 (configuration not stated)	0	4	-8	8	73*	10
O=C(C[C@@H]1CC[C@H]2[C@@H](COC[C@@H](O)CN2CC2CC2)O1)NCC1CC1	0	-2	·	·	·	·
O=C(Nc1c(C(=O)N2CCN(c3ccccn3)CC2)oc2ccccc12)c1ccc([N+](=O)[O-])cc1	0	5	-10	10	-4	-14
Cc1cccc2sc(NNC(=O)c3ccc(S(=O)(=O)N4CCc5ccccc5C4)cc3)nc12	0	-8	-125	125*	-4	0
C[C@H](CO)N1C[C@H](C)[C@@H](CN(C)C(=O)Nc2ccccc2)OCc2ccccc2-c2c(n(C)c3ccccc23)C1=O	0	-4	·	·	·	·
CCOC(=O)c1cnc2c(C(F)(F)F)cccc2c1NCCCN1CCOCC1	0	-27	-9	9	-15	-9
O=C(c1cc2nc(-c3ccc(F)cc3)cc(C(F)(F)F)n2n1)N1CCCCC1c1cccnc1 (configuration not stated)	0	-3	-82	82*	-17	-13
O=C(COC(=O)c1ccc(F)cc1F)NCCC1=CCCCC1	0	-7	22	-22	-3	10
CCn1c(C)nc2cc(C(=O)N/N=C/c3cccc(OC)c3O)ccc21	0	-21	-66	66	22*	6
O=C(CN(Cc1ccccc1)S(=O)(=O)c1ccccc1)N/N=C/c1ccccc1[N+](=O)[O-]	·	-19*	51	-51	0	29
O=S1(=O)CC(N2CCN(Cc3ccccc3F)CC2)CN1Cc1cn(Cc2cccc(Cl)c2)nn1 (configuration not stated)	0	-24*	·	·	·	·
Cc1cc2c(sc3ccccc32)c(C)n1	0	-24*	9	-9	-17	0
Cc1cc(Cl)ccc1OCCCC(=O)N1CCN(C)CC1	·	·	13	-13	10	0
O=C1CN(C(=O)c2ccc(Cl)c(S(=O)(=O)N3CCc4ccccc43)c2)c2ccccc2N1	0	-35*	-2	2	1	-13
Cc1ccc(C(=O)N/C(=C\c2cn(C)c3ccccc23)C(=O)OCCN(C)C)cc1	0	·	7	-7	-2	-9
SMILES	Xi reactivation	Ecoli rRNA inh	SR-BI DiI-HDL act	SR-BI DiI inh	dFosB activator	PvdQ inh
CC(=O)c1ccc(NC(=O)C(C)OC(=O)c2ccc(Br)o2)cc1 (configuration not stated)	1	1	-14	14	-1	-1
O=[N+]([O-])c1ccc(S(=O)(=O)Nc2nc3ccccc3nc2Nc2ccccc2)cc1	0	8	-78	78*	-9	-5
Cn1cccc1-c1cc(C(=O)O)[nH]n1	·	·	-3	3	7	-8
COc1ccccc1CN1CC(C(=O)N(C)Cc2nc(C)cs2)CCC1=O (configuration not stated)	0	9	42	-42	-8	-6
O=C(COC(=O)COc1ccccc1)NCCC1=CCCCC1	0	10	73*	-73	-6	-6
COc1ccc(-c2csc(NC(=O)CCn3cnc4ccccc4c3=O)n2)cc1OC	·	0	-75	75*	?	-2
CCN1CCc2c(sc(NC(=O)c3ccc(S(=O)(=O)N4CC(C)OC(C)C4)cc3)c2C(N)=O)C1 (configuration not stated)	0	-3	23	-23	-14	-5
Cc1ccc(N(CCC(=O)Nc2nnc(C3CC3)s2)S(=O)(=O)c2ccccc2)cc1	1	-16	·	·	·	·
Cc1ccccc1NC(=O)Cc1cn(C)c2ccccc12	·	·	-13	13	-9	5
Cc1ccnc(NC2CCCCC2)c1	0	3	39	-39	-5	13
Cc1cc(C)cc(NC(=O)COC(=O)c2ccc3c(c2)OCCO3)c1	0	4	7	-7	0	-12
CCc1nnc(N/N=C/c2ccc(-c3ccc([N+](=O)[O-])cc3)o2)n1N	0	-37*	-19	19	-6	-9
CC(c1ccccc1)n1c(Cn2ncc3ccccc3c2=O)n[nH]c1=S (configuration not stated)	0	-9	1	-1	0	-7
COc1ccc(C(=O)N/N=C/c2ccccc2C(=O)O)cc1OC	0	9	·	·	4	0
O=C(C=P(c1ccccc1)(c1ccccc1)c1ccccc1)c1ccccc1-c1ccccc1C(=O)C=P(c1ccccc1)(c1ccccc1)c1ccccc1	0	0	13	-13	36*	8
C=CCOc1ccc(C(=O)Nc2ccccc2C(=O)NCc2cccnc2)cc1	0	-24	-23	23	-10	-11
COc1cc(/C=C2\SC(=S)N(NC(=O)c3cccnc3)C2=O)ccc1O	0	-6	-7	7	31*	-4
O=C(NCc1ccccc1Cl)[C@H]1CCCN1C(=O)[C@H]1CCCN1C(=O)c1cccc2ccccc12	0	-23*	·	·	·	·
COCC(=O)Nc1cccc2ccccc12	·	·	0	0	1	-7

Screening data (PubChem BioAssay)
